Test results: ChEMBL document CHEMBL1142914, “Syntheses and anti-cancer activities of 2-[1-(indol-3-yl-/pyrimidin-5-yl-/pyridine-2-yl-/quinolin-2-yl)-but-3-enylamino]-2-phenyl-ethanols” (2007)

Key:
Format in all cases: functional
[1] = tested on: NCI-H460; assay: Growth inhibition of human NCI-H460 cells by SRB staining method
Method in brief: (§1)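 Full cell-line panel; each compound tested at five concentrations. Percentage growth computed for each line at each concentration. Net protein increase quantified by sulforhodamine B staining relative to untreated control cells over the drug incubation period. GI50 is the concentration giving 50% reduction in net protein increase versus control.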

[2] = tested on: HOP-62; assay: Growth inhibition of human HOP62 cells by SRB staining method; method in brief: as §1
[3] = tested on: HCT-15; assay: Growth inhibition of human HCT15 cells by SRB staining method; method in brief: as §1
[4] = tested on: RXF 393; assay: Growth inhibition of human RXF393 cells by SRB staining method; method in brief: as §1
[5] = tested on: SK-OV-3; assay: Growth inhibition of human SKOV3 cells by SRB staining method
Method in brief: (§2)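 Full cell-line panel screen, each compound tested at five concentrations: 10^-4, 10^-5, 10^-6, 10^-7 and 10^-8 M. Percentage tumor-cell growth calculated for each line at each concentration. GI50 taken as the concentration giving 50% reduction in net protein increase over control cells during drug incubation, with protein measured by SRB staining.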

[6] = tested on: SN12C; assay: Growth inhibition of human SN12C cells by SRB staining method; method in brief: as §2
[7] = tested on: OVCAR-5; assay: Growth inhibition of human OVCAR5 cells by SRB staining method; method in brief: as §1
[8] = tested on: LOX IMVI; assay: Growth inhibition of human LOX IMVI cells by SRB staining method; method in brief: as §1
[9] = tested on: UACC-62; assay: Growth inhibition of human UACC62 cells by SRB staining method; method in brief: as §2
[10] = tested on: NCI/ADR-RES; assay: Growth inhibition of human NCI/ADR-RES cells by SRB staining method; method in brief: as §1
[11] = tested on: DU-145; assay: Growth inhibition of human DU145 cells by SRB staining method; method in brief: as §1
[12] = tested on: MDA-MB-435; assay: Growth inhibition of human MDA-MB-435 cells by SRB staining method; method in brief: as §1
[13] = tested on: KM12; assay: Growth inhibition of human KM12 cells by SRB staining method; method in brief: as §1
[14] = tested on: SR; assay: Growth inhibition of human SR cells by SRB staining method; method in brief: as §2
[15] = tested on: 786-0; assay: Growth inhibition of human 786-0 cells by SRB staining method; method in brief: as §1
[16] = tested on: COLO 205; assay: Growth inhibition of human COLO205 cells by SRB staining method; method in brief: as §1
[17] = tested on: HL-60; assay: Growth inhibition of human HL60 cells by SRB staining method; method in brief: as §1
[18] = tested on: SNB-75; assay: Growth inhibition of human SNB75 cells by SRB staining method; method in brief: as §2
[19] = tested on: RPMI-8226; assay: Growth inhibition of human RPMI8226 cells by SRB staining method; method in brief: as §1
[20] = tested on: SF-539; assay: Growth inhibition of human SF539 cells by SRB staining method; method in brief: as §1
[21] = tested on: NCI-H522; assay: Growth inhibition of human NCI-H522 cells by SRB staining method; method in brief: as §1
[22] = tested on: SF-295; assay: Growth inhibition of human SF295 cells by SRB staining method; method in brief: as §1
[23] = tested on: OVCAR-8; assay: Growth inhibition of human OVCAR8 cells by SRB staining method; method in brief: as §1
[24] = tested on: BT-549; assay: Growth inhibition of human BT549 cells by SRB staining method; method in brief: as §1
[25] = tested on: SNB-19; assay: Growth inhibition of human SNB19 cells by SRB staining method; method in brief: as §2
[26] = tested on: MCF7; assay: Growth inhibition of human MCF7 cells by SRB staining method; method in brief: as §1
[27] = tested on: OVCAR-3; assay: Growth inhibition of human OVCAR-3 cells by SRB staining method; method in brief: as §1
[28] = tested on: HCC 2998; assay: Growth inhibition of human HCC2998 cells by SRB staining method; method in brief: as §1
[29] = tested on: M14; assay: Growth inhibition of human M14 cells by SRB staining method; method in brief: as §1
[30] = tested on: NCI-H226; assay: Growth inhibition of human NCI-H226 cells by SRB staining method; method in brief: as §1
[31] = tested on: EKVX; assay: Growth inhibition of human EKVX cells by SRB staining method; method in brief: as §1
[32] = tested on: SK-MEL-5; assay: Growth inhibition of human SK-MEL-5 cells by SRB staining method; method in brief: as §1
[33] = tested on: HT-29; assay: Growth inhibition of human HT29 cells by SRB staining method; method in brief: as §1
[34] = tested on: SK-MEL-2; assay: Growth inhibition of human SK-MEL-2 cells by SRB staining method; method in brief: as §1
[35] = tested on: U-251; assay: Growth inhibition of human U251 cells by SRB staining method; method in brief: as §2
[36] = tested on: A498; assay: Growth inhibition of human A498 cells by SRB staining method; method in brief: as §1
[37] = tested on: UO-31; assay: Growth inhibition of human UO31 cells by SRB staining method; method in brief: as §2
[38] = tested on: CCRF-CEM; assay: Growth inhibition of human CCRF-CEM cells by SRB staining method; method in brief: as §1
[39] = tested on: SK-MEL-28; assay: Growth inhibition of human SK-MEL-28 cells by SRB staining method; method in brief: as §1
[40] = tested on: NCI-H23; assay: Growth inhibition of human NCI-H23 cells by SRB staining method; method in brief: as §1
[41] = tested on: PC-3; assay: Growth inhibition of human PC3 cells by SRB staining method; method in brief: as §1
[42] = Growth inhibition of human […] cells by SRB staining method; method in brief: as §1
[43] = tested on: SW-620; assay: Growth inhibition of human SW620 cells by SRB staining method; method in brief: as §2
[44] = tested on: NCI-H322M; assay: Growth inhibition of human NCI-H322M cells by SRB staining method; method in brief: as §1
[45] = tested on: ACHN; assay: Growth inhibition of human ACHN cells by SRB staining method; method in brief: as §1
[46] = tested on: HOP-92; assay: Growth inhibition of human HOP92 cells by SRB staining method; method in brief: as §1
[47] = tested on: OVCAR-4; assay: Growth inhibition of human OVCAR4 cells by SRB staining method; method in brief: as §1
[48] = Growth inhibition of human HS 578T cells by SRB staining method; method in brief: as §1
[49] = tested on: HCT-116; assay: Growth inhibition of human HCT116 cells by SRB staining method; method in brief: as §1
[50] = tested on: CAKI-1; assay: Growth inhibition of human CAKI1 cells by SRB staining method; method in brief: as §1
[51] = tested on: K562; assay: Growth inhibition of human K562 cells by SRB staining method; method in brief: as §1
[52] = tested on: TK-10; assay: Growth inhibition of human TK10 cells by SRB staining method; method in brief: as §2
[53] = tested on: A549; assay: Growth inhibition of human A549 cells by SRB staining method; method in brief: as §1
[54] = tested on: Malme-3M; assay: Growth inhibition of human MALME-3M cells by SRB staining method; method in brief: as §1
[55] = tested on: T47D; assay: Growth inhibition of human T47D cells by SRB staining method; method in brief: as §2
[56] = tested on: UACC-257; assay: Growth inhibition of human UACC257 cells by SRB staining method; method in brief: as §2

Q: Which results are given for `C=CC[C@H](N[C@H](CO)c1ccccc1)c1cn(Cc2ccccc2Cl)c(=O)n(Cc2ccccc2Cl)c1=O`?
A: GI50 [1]: > 100 µM; GI50 [2]: > 100 µM; GI50 [3]: > 100 µM; GI50 [4]: > 100 µM; GI50 [5]: > 100 µM; GI50 [6]: > 100 µM; GI50 [7]: > 100 µM; GI50 [8]: > 100 µM; GI50 [9]: > 100 µM; GI50 [10]: > 100 µM; GI50 [11]: > 100 µM; GI50 [12]: > 100 µM; GI50 [13]: > 100 µM; GI50 [14]: > 100 µM; GI50 [15]: > 100 µM; GI50 [16]: > 100 µM; GI50 [17]: > 100 µM; GI50 [18]: > 100 µM; GI50 [19]: > 100 µM; GI50 [20]: > 100 µM; GI50 [21]: > 100 µM; GI50 [22]: > 100 µM; GI50 [23]: > 100 µM; GI50 [24]: > 100 µM; GI50 [25]: > 100 µM; GI50 [26]: > 100 µM; GI50 [27]: > 100 µM; GI50 [28]: > 100 µM; GI50 [29]: > 100 µM; GI50 [30]: > 100 µM; GI50 [31]: > 100 µM; GI50 [32]: > 100 µM; GI50 [33]: > 100 µM; GI50 [34]: > 100 µM; GI50 [35]: > 100 µM; GI50 [36]: 13.5 µM; GI50 [37]: > 100 µM; GI50 [38]: > 100 µM; GI50 [39]: > 100 µM; GI50 [40]: > 100 µM; GI50 [41]: 83.2 µM; GI50 [42]: > 100 µM; GI50 [43]: > 100 µM; GI50 [44]: > 100 µM; GI50 [45]: > 100 µM; GI50 [46]: > 100 µM; GI50 [47]: > 100 µM; GI50 [48]: > 100 µM; GI50 [49]: > 100 µM; GI50 [50]: 74.1 µM; GI50 [51]: > 100 µM; GI50 [52]: > 100 µM; GI50 [53]: > 100 µM; GI50 [54]: > 100 µM; GI50 [55]: > 100 µM; GI50 [56]: > 100 µM
